Assay results reported in ChEMBL document CHEMBL1773023, “Potent and selective phosphopeptide mimetic prodrugs targeted to the Src homology 2 (SH2) domain of signal transducer and activator of transcription 3” (J Med Chem, 2011).
Calls of active or inactive are those of the source. The calls are words filed in the database; no cut-off is given here.

Key:
[1] = biological target: T1, Signal transducer and activator of transcription 3 (Homo sapiens, UniProt P40763); assay: Inhibition of SH2 domain of Stat3 constitutive phosphorylation at Tyr705 in human MDA-MB-468 cells at 25 uM after 2 hrs by Western blotting; assay type: cell-based
Method in brief: (§1)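 MDA-MB-468 cells (4×10^5/well, DMEM 10% FCS, overnight) given prodrug from freshly made 10 mM DMSO stock for 2 h. Lysates in Hepes pH 7.4 Triton buffer with phosphatase/protease inhibitors; 12 μg protein on 8% SDS-PAGE, PVDF, probed for pStat3 Y705 by ECL, then stripped and reprobed for total Stat3.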

[2] = system: MDA-MB-468; assay: Cytotoxicity against human MDA-MB-468 cells assessed as cell growth inhibition at 10 to 15 uM after 72 hrs by MTT assay; assay type: functional, cell-based
Method in brief: (§2)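 MDA-MB-468 cells in DMEM/10% FBS, 1500 cells/well in triplicate; medium changed next day. Prodrug stock 10 mM in ethanol, diluted into wells (ethanol <1% final); single dose or daily re-addition at 24 and 48 h in same medium. MTT read-out at 72 h; assays run three times.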

[3] = system: MeWo; assay: Cytotoxicity against human MeWo cells assessed as cell growth inhibition at 5 to 10 uM after 72 hrs by MTT assay; assay type: functional
Method in brief: (§3)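 Cell lines with constitutive Stat3 phosphorylation (melanoma, NSCLC) exposed to prodrug at 5–10 μM. Percent growth inhibition recorded.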

[4] = biological target: Focal adhesion kinase 1 (Homo sapiens) (UniProt Q05397); assay: Inhibition of constitutive FAK phosphorylation at Tyr861 in human MDA-MB-468 cells at 5 uM measured after 2 hrs by Western blotting
[5] = Cytotoxicity against human H1299 cells assessed as cell growth inhibition at 5 to 10 uM after 72 hrs by MTT assay; assay type: functional, NCI-H1299; method in brief: as §3
[6] = Cytotoxicity against human NCI-H528 cells assessed as cell growth inhibition at 5 to 10 uM after 72 hrs by MTT assay; assay type: functional; method in brief: as §3
[7] = Cytotoxicity against human NCI-H1819 cells assessed as cell growth inhibition at 5 to 10 uM after 72 hrs by MTT assay; assay type: functional; method in brief: as §3
[8] = system: A-375; assay: Cytotoxicity against human A375 cells assessed as cell growth inhibition at 5 to 10 uM after 72 hrs by MTT assay; assay type: functional; method in brief: as §3
[9] = system: NCI-H520; assay: Cytotoxicity against human NCI-H520 cells assessed as cell growth inhibition at 5 to 10 uM after 72 hrs by MTT assay; assay type: functional; method in brief: as §3
[10] = biological target: T1, Signal transducer and activator of transcription 3; assay: Inhibition of SH2 domain of Stat3 constitutive phosphorylation at Tyr705 in human MDA-MB-468 cells at 5 uM after 30 mins by Western blotting; assay type: cell-based
Method in brief: (§4)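 MDA-MB-468 cells given a single 5 μM prodrug dose and harvested at set times; pTyr705 and total Stat3 by Western blot of 12 μg lysate protein on 8% SDS-PAGE.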

[11] = biological target: T2, Signal transducer and activator of transcription 1-alpha/beta (Homo sapiens) (UniProt P42224); assay: Inhibition of IFN-gamma-induced Stat1 phosphorylation at Tyr701 in human MDA-MB-468 cells at 5 uM treated 1.5 hrs before IFN-gamma challenge measured after 30 mins by Western blotting; assay type: cell-based
T2 sequence (whole entry): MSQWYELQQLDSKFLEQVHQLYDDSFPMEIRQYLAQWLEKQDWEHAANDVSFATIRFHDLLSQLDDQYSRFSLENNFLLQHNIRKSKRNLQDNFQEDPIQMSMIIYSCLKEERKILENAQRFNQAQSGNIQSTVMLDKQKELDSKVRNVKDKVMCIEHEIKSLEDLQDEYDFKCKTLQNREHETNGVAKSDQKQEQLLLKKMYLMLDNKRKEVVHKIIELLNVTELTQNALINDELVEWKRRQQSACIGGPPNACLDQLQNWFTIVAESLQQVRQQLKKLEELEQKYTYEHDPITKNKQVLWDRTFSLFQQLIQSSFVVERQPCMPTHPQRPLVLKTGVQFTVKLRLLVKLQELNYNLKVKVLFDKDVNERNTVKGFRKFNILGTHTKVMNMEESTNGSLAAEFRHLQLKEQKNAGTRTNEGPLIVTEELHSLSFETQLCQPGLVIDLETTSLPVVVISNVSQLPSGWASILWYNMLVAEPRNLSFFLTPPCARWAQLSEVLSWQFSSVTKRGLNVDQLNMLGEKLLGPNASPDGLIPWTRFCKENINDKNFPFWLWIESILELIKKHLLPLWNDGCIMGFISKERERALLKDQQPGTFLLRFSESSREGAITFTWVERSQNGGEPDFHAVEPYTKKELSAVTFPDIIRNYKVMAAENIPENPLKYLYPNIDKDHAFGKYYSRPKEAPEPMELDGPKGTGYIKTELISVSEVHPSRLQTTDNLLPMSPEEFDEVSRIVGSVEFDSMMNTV
Method in brief: (§5)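 MDA-MB-468 cells exposed to rising prodrug concentrations for 1.5 h, then interferon γ 25 ng/mL for 30 min; Western blot for pTyr701 and total Stat1.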

[12] = system: MDA-MB-468; assay: Selectivity ratio of inhibition of IFNgamma-induced Stat1 phosphorylation at Tyr701 to inhibition of EGF-induced SH2 domain of Stat3 phosphorylation at Tyr705 in human MDA-MB-468 cells; assay type: cell-based
[13] = biological target: T2, Signal transducer and activator of transcription 1-alpha/beta (Homo sapiens); assay: Inhibition of IFN-gamma-induced Stat1 phosphorylation at Tyr701 in human MDA-MB-468 cells treated 1.5 hrs before IFN-gamma challenge measured after 30 mins by Western blotting; assay type: cell-based; method in brief: as §5
[14] = system: A549; assay: Cytotoxicity against human A549 cells assessed as cell growth inhibition at 5 to 10 uM after 72 hrs by MTT assay; assay type: functional; method in brief: as §3
[15] = biological target: RAC-alpha serine/threonine-protein kinase (Homo sapiens) (UniProt P31749); assay: Inhibition of EGF-induced Akt phosphorylation at Ser473 in human MDA-MB-468 cells at 5 uM treated 1.5 hrs before EGF challenge measured after 30 mins by Western blotting; assay type: cell-based
Method in brief: (§6)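 MDA-MB-468 cells pretreated 1.5 h with prodrug (5 μM), then EGF 100 ng/mL for 30 min; lysates split onto three PVDF blots probed for phospho/total Stat3, pSer473/total Akt, and phospho/total Stat5.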

[16] = biological target: T1, Signal transducer and activator of transcription 3; assay: Inhibition of SH2 domain of Stat3 constitutive phosphorylation at Tyr705 in human MDA-MB-468 cells at 5 uM after 8 hrs by Western blotting; assay type: cell-based; method in brief: as §4
[17] = biological target: T1, Signal transducer and activator of transcription 3; assay: Inhibition of SH2 domain of Stat3 constitutive phosphorylation at Tyr705 in human MDA-MB-468 cells at 5 uM after 4 hrs by Western blotting; assay type: cell-based; method in brief: as §4
[18] = biological target: T3, Signal transducer and activator of transcription 5A (Homo sapiens) (UniProt P42229); assay: Inhibition of EGF-induced SH2 domain of Stat5 phosphorylation at Tyr694 in human MDA-MB-468 cells at 5 uM treated 1.5 hrs before EGF challenge measured after 30 mins by Western blotting; assay type: cell-based; method in brief: as §6
T3 sequence (whole entry): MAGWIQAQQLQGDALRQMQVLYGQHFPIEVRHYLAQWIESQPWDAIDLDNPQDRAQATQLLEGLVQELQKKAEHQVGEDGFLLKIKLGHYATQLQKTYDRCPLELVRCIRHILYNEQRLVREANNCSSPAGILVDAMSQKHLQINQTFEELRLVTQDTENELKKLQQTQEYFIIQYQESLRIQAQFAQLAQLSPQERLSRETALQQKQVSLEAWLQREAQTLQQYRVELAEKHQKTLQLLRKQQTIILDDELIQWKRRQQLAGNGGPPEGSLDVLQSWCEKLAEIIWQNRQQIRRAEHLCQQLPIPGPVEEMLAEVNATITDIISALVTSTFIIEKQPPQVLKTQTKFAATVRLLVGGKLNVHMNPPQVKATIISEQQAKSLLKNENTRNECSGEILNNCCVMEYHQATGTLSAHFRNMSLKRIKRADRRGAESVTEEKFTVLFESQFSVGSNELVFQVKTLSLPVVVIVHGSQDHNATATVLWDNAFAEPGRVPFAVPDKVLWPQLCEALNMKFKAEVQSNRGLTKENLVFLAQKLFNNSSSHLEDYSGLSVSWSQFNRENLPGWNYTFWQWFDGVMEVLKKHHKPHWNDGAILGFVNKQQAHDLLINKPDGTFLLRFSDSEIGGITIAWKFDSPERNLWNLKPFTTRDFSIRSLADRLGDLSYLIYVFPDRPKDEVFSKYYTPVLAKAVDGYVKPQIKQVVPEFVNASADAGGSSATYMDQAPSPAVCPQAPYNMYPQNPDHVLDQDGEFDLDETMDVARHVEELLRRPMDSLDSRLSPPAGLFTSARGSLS

[19] = biological target: T1, Signal transducer and activator of transcription 3; assay: Inhibition of EGF-induced SH2 domain of Stat3 phosphorylation at Tyr705 in human MDA-MB-468 cells at 5 uM treated 1.5 hrs before EGF challenge measured after 30 mins by Western blotting; assay type: cell-based; method in brief: as §6
[20] = biological target: T1, Signal transducer and activator of transcription 3; assay: Inhibition of SH2 domain of Stat3 constitutive phosphorylation at Tyr705 in human MDA-MB-468 cells at 5 uM after 16 hrs by Western blotting; assay type: cell-based; method in brief: as §4
[21] = biological target: T1, Signal transducer and activator of transcription 3; assay: Inhibition of SH2 domain of Stat3 constitutive phosphorylation at Tyr705 in human MDA-MB-468 cells at 0.5 uM after 2 hrs by Western blotting; assay type: cell-based; method in brief: as §1
[22] = biological target: T1, Signal transducer and activator of transcription 3; assay: Inhibition of SH2 domain of Stat3 constitutive phosphorylation at Tyr705 in human MDA-MB-468 cells at 5 uM after 2 hrs by Western blotting; assay type: cell-based; method in brief: as §1
[23] = system: MDA-MB-468; assay: Cytotoxicity against human MDA-MB-468 cells up to 50 uM after 72 hrs by SRB assay; assay type: functional, cell-based
[24] = system: HCC827; assay: Cytotoxicity against human HCC827 cells up to 50 uM after 72 hrs by SRB assay; assay type: functional, cell-based
Method in brief: (§7)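 Cancer cell lines (MCF-7, SKOV3-ip, HCC-827) dosed daily with prodrug for three days; viability by SRB assay.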

[25] = system: MCF7; assay: Cytotoxicity against human MCF7 cells up to 50 uM after 72 hrs by SRB assay; assay type: functional, cell-based; method in brief: as §7
[26] = system: SKOV3ip; assay: Cytotoxicity against human SKOV3ip cells up to 50 uM after 72 hrs by SRB assay; assay type: functional, cell-based; method in brief: as §7
[27] = system: MDA-MB-468; assay: Cytotoxicity against human MDA-MB-468 cells after 72 hrs by MTT assay; assay type: functional, cell-based; conditions: MDA-MB-468, 72 h; method in brief: as §2

T1 sequence (P40763 whole entry, the tested form may be a part): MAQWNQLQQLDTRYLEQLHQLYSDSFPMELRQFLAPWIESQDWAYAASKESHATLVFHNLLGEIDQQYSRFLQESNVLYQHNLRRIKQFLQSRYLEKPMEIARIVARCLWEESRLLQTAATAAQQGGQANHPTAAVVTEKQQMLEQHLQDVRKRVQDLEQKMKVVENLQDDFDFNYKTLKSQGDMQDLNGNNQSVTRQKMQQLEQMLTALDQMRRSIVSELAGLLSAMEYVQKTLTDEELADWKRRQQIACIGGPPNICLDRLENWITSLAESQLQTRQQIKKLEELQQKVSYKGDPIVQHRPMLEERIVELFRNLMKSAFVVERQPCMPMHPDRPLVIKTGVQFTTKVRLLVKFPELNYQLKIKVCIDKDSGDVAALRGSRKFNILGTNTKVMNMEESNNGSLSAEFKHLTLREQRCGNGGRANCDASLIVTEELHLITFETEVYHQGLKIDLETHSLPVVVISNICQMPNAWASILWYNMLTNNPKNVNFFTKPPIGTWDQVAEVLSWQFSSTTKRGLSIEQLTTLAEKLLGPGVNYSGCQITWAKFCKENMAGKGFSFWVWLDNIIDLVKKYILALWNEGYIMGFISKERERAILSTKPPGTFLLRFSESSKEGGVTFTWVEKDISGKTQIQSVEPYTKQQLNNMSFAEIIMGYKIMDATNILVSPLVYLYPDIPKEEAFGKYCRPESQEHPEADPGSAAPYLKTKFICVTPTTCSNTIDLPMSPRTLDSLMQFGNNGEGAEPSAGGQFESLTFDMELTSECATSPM
Sequence of Focal adhesion kinase 1 (Homo sapiens) (Q05397 2-1052 limits assumed): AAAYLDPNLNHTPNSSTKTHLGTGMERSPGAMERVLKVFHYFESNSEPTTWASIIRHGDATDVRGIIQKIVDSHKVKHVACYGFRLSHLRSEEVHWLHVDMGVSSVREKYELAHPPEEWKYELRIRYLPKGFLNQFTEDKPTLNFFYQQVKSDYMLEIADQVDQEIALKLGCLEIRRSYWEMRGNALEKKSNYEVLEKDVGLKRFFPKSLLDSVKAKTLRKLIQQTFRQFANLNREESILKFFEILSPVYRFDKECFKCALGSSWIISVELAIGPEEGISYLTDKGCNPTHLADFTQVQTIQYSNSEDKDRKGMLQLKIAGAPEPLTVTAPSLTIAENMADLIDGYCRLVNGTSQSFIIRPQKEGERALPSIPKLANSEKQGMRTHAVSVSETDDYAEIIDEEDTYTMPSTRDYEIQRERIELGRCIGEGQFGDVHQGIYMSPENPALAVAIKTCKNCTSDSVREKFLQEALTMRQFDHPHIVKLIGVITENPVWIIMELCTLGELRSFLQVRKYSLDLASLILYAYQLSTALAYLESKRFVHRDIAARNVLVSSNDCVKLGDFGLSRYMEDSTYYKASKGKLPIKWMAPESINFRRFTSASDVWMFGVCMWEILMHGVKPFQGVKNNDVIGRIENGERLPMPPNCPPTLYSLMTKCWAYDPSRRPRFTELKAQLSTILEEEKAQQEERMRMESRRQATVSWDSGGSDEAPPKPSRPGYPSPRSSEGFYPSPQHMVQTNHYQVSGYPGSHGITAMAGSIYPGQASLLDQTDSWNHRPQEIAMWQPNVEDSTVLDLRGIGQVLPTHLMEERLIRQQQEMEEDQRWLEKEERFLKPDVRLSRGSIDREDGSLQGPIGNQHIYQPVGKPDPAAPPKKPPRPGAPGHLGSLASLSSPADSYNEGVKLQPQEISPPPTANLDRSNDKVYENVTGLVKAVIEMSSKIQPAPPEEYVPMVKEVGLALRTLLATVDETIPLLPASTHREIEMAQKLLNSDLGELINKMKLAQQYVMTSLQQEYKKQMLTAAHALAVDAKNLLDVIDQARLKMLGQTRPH
Sequence of RAC-alpha serine/threonine-protein kinase (Homo sapiens) (P31749 whole entry): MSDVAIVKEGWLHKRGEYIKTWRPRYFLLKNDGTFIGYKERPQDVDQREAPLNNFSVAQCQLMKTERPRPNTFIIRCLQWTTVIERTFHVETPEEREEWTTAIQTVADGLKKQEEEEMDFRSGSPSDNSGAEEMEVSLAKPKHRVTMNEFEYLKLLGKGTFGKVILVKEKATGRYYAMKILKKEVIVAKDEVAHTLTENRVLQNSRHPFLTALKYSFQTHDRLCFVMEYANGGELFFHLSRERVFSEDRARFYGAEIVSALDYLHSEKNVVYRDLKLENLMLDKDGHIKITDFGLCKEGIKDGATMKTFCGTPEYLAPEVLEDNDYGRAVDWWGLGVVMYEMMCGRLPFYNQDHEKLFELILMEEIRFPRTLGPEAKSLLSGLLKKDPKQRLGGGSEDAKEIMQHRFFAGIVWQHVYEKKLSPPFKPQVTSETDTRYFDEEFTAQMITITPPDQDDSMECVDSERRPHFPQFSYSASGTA

Row | SMILES | inhibition [1] | inhibition [4] | inhibition [10] | inhibition [11] | Ratio [12] | inhibition [13] | inhibition [15] | inhibition [16] | inhibition [17] | inhibition [18] | inhibition [19] | inhibition [20] | inhibition [21] | IC50 [27] | further results
1 | CCCC[C@H](NC(=O)/C=C(\C)c1ccc(C(F)(F)P(=O)(OCOC(=O)C(C)(C)C)OCOC(=O)C(C)(C)C)cc1)C(=O)N1C[C@@H]2C[C@@H]2[C@@H]1C(=O)N[C@@H](CCC(N)=O)C(C)OCc1ccccc1 (some centres not stated) | inactive | – | – | – | – | – | – | – | – | – | – | – | – | – | growth inhibition (GI) [2]: Active
2 | CCCC[C@H](NC(=O)/C=C(\C)c1ccc(C(F)(F)P(=O)(OCOC(=O)C(C)(C)C)OCOC(=O)C(C)(C)C)cc1)C(=O)N1C[C@H]2C[C@H]2[C@H]1C(=O)N[C@@H](CCC(N)=O)C(C)OCc1ccccc1 (some centres not stated) | – | inactive | Active | Active | 10 | Dose-dependent effect | inactive | Active | Active | inactive | Active | inactive | Active | – | growth inhibition (GI) [3]: <20%; growth inhibition (GI) [5]: <20%; growth inhibition (GI) [6]: <20%; growth inhibition (GI) [7]: <20%; growth inhibition (GI) [8]: <20%; growth inhibition (GI) [9]: <20%; growth inhibition (GI) [14]: <20%
3 | CCCC[C@H](NC(=O)/C=C(\C)c1ccc(C(F)(F)P(=O)(OCOC(=O)C(C)(C)C)OCOC(=O)C(C)(C)C)cc1)C(=O)N1CC2CC2C1C(=O)NCCNC(N)=O (mixture of isomers) | – | – | – | – | – | – | – | – | – | – | – | – | – | – | inhibition [22]: Active
4 | CCOP(=O)(OCC)C(F)(F)c1ccc(/C(C)=C/C(=O)N[C@H]2CCc3cccc4c3N(C2=O)[C@H](C(=O)N[C@H](C)CCC(N)=O)C4)cc1 | inactive | – | – | – | – | – | – | – | – | – | – | – | – | – | growth inhibition (GI) [23]: inactive; growth inhibition (GI) [24]: inactive; growth inhibition (GI) [25]: inactive; growth inhibition (GI) [26]: inactive
5 | CCCC[C@H](NC(=O)/C=C(\C)c1ccc(C(F)(F)P(=O)(OCOC(=O)C(C)(C)C)OCOC(=O)C(C)(C)C)cc1)C(=O)N1C[C@H]2C[C@H]2[C@H]1C(=O)N[C@H](C)CCC(N)=O | – | inactive | Active | Active | 10 | Dose-dependent effect | inactive | Active | Active | inactive | Active | inactive | Active | 30 µM | –
6 | CCCC[C@H](NC(=O)/C=C(\C)c1ccc(C(F)(F)P(=O)(OCOC(=O)C(C)(C)C)OCOC(=O)C(C)(C)C)cc1)C(=O)N1C[C@@H]2C[C@@H]2[C@@H]1C(=O)N[C@H](C)CCC(N)=O | Active | – | – | – | – | – | – | – | – | – | – | – | – | 30 µM | –
